# Results as given in PubChem BioAssay AID2269 (The Scripps Research Institute Molecular Screening Center, 2010).
# Activity calls are given as the source filed them. How the calls were made is not given here.
# Biological target: Serine hydrolase RBBP9 (Homo sapiens) (UniProt O75884)
# Assay: RBBP9 serine hydrolase inhibitors, late-stage follow-up, orthogonal assay, biochemical, gel-based ABPP, FP-rhodamine, powder samples (AID 2269)
# Conditions: recombinant RBBP9, gel-based ABPP, FP-rhodamine labeling; at 20 µM; hits give high values
# How it was run: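 Material – recombinant RBBP9 protein · Signal – SDS-PAGE separation with in-gel fluorescence scanning · Doses – single compound concentration per test · Control set – DMSO vehicle control · Timing – compound 30 min at 25 °C, probe 45 min · Read-out basis – percent inhibition from integrated optical density of labeled bands · Reagent – fluorophosphonate-rhodamine activity-based probe, 75 nM final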
# Serine hydrolase RBBP9 (Homo sapiens), sequence (O75884 whole entry, looked up): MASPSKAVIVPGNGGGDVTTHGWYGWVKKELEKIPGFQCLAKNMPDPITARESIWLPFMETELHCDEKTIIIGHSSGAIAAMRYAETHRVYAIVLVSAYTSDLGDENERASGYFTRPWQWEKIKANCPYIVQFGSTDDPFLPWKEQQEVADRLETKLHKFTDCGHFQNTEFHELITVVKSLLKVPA
row,SMILES,inhibition
1,C/C(=N\OC(=O)/C=C/c1ccccc1)c1nccs1,42% (inactive)
2,CC(=NOC(=O)c1ccc(S(=O)(=O)N2CCOCC2)cc1)c1cc2ccccc2o1,15% (inactive)
3,C/C(=N\OC(=O)C1CCCCC1)c1nccs1,91%
4,CC(C)=NOC(=O)c1cn(-c2ccccc2)nc1-c1cccs1,0% (inactive)
5,CC(=NOC(=O)c1ccc(-c2ccccc2)cc1)c1cccs1,0% (inactive)
6,CC(C)=NOC(=O)c1cn(-c2ccccc2)nc1-c1ccc(F)cc1,0% (inactive)
7,C/C(=N\OC(=O)c1ccccc1Cl)c1ccc(Br)cc1,0% (inactive)
8,C/C(=N\OC(=O)c1cccc(Cl)c1)c1nccs1,63%
9,N/C(Cc1ccc(Cl)cc1)=N\OC(=O)C1CCCCC1,0% (inactive)
10,C/C(=N\OC(=O)c1ccc(Cl)cc1)c1nccs1,78%
11,CC(=NOC(=O)c1c(-c2ccccc2Cl)noc1C)c1nccs1,17% (inactive)
12,C/C(=N\OC(=O)c1c(-c2c(F)cccc2Cl)noc1C)c1nccs1,14% (inactive)
13,CC(=NOC(=O)c1ccc(-c2cc(Cl)ccc2Cl)o1)c1ccccc1,0% (inactive)
14,C/C(=N\OC(=O)c1cccc(C(F)(F)F)c1)c1nccs1,46% (inactive)
15,CC(=O)O/N=C(\C)c1nccs1,0% (inactive)
16,NC(=O)C(=NOC(=O)c1ccccc1)c1nc(-c2ccc(Cl)cc2)cs1,57%
17,CC(=O)ON=C(C)c1cc(C(C)(C)C)cc2c1CCC2(C)C,0% (inactive)
18,C/C(=N\OC(=O)c1c(F)cccc1F)c1nccs1,66%
19,COc1ccc(C(=O)ON=C2C=C(C)C(=O)C(C)=C2)cc1,93%

row,SMILES,inhibition
1,C/C(=N\OC(=O)c1ccccc1O)c1cccs1,0% (inactive)
2,C/C(=N\OC(=O)c1ccc(I)cc1)c1nccs1,66%
3,NC(=O)C(=NOC(=O)c1ccccc1Cl)c1nc(-c2ccc(Br)cc2)cs1,0% (inactive)
4,COc1ccc(C(=O)ON=C2C(C)=CC(=O)C=C2C)cc1,48% (inactive)
5,COc1ccc(C(=O)O/N=C2\C=C(C)C(=O)C=C2C)cc1,76%
6,C/C(=N\OC(=O)c1ccc([N+](=O)[O-])cc1)c1nccs1,15% (inactive)
7,C/C(=N\OC(=O)c1ccccc1F)c1nccs1,64%
8,C#CCCC(=O)O/N=C(\C)c1nccs1,42% (inactive)
9,C/C(=N\OC(=O)c1ccccc1)c1nccs1,62%
10,COc1ccc(C(=O)O/N=C(\C)c2nccs2)cc1,60%
11,CC(=NOC(=O)c1cn(-c2ccccc2)nc1-c1ccc(Cl)cc1)c1ccccc1,10% (inactive)
12,NC(=NOC(=O)C1CCCCC1)c1cccc([N+](=O)[O-])c1,5% (inactive)
13,CC1=CC(=NOC(=O)/C=C/c2ccccc2)C=C(C)C1=O,78%
14,N/C(Cc1cccs1)=N\OC(=O)C12CC3CC(CC(C3)C1)C2,6% (inactive)
15,C/C(=N\OC(=O)N1CCCCC1)c1nccs1,0% (inactive)
16,C/C(=N\OC(=O)c1ccc(-c2ccccc2)cc1)c1nccs1,4% (inactive)
17,COc1ccc(/C(N)=N/OC(=O)C23CC4CC(CC(C4)C2)C3)cc1OC,28% (inactive)
18,C/C(=N\OC(=O)c1ccc(F)cc1)c1nccs1,76%
